Data: ChEMBL document CHEMBL1154778, “Synthesis and biological evaluation of C-5 methyl substituted 4-arylthio and 4-aryloxy-3-Iodopyridin-2(1H)-one type anti-HIV agents” (J Med Chem, 2009)

Test system: Human immunodeficiency virus 1
Assay: Antiviral activity against HIV-1 LAI harboring wild type reverse transcriptase infected in human MT4 cells after 5 days by MTT assay
Type: functional, organism-based
Details: Human immunodeficiency virus 1, LAI, MT4, 120 h
Summary of the method: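 MT4 cells were kept in RPMI 1640 with 10% fetal calf serum and antibiotics at 37 °C, 5% CO2. A range of compound concentrations was incubated with HIV-1 LAI at 200 CCID50/well and 30000 MT4 cells/well for 5 days at 37 °C. Cell viability was read by MTT, and IC50 was the concentration giving 50% infection versus the drug-free control.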

Compound	IC50 [nM]
CCSCc1c(C)[nH]c(=O)c(I)c1Oc1cc(C)cc(C)c1	1.25
CCc1c(C)[nH]c(=O)c(N(C)C)c1Cc1cc(C)cc(C)c1	7.94
CCc1c(C)[nH]c(=O)c(N(C)C)c1C(=O)c1cc(C)cc(C)c1	3.98
Cc1cc(C)cc(Sc2c(Cn3ncnn3)c(C)[nH]c(=O)c2I)c1	0.63
Cc1cc(C)cc(Oc2c(CSCc3csc(C)n3)c(C)[nH]c(=O)c2I)c1	1

Test system: not listed separately
Assay: Selectivity index, ratio of CC50 for human MT4 cells to IC50 for HIV-1 LAI harboring wild type reverse transcriptase infected in human MT4 cells
Type: functional
Details: not given
Summary of the method: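 Cytotoxicity was measured in mock-infected MT4 cultures (30000 cells/well) given the same compound concentration range, run in parallel with the infected cultures for 5 days at 37 °C, 5% CO2, with MTT viability. CC50 was the concentration reducing viability by 50% versus the drug-free control. SI was CC50 divided by IC50 against HIV-1 LAI.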

Compound	Ratio CC50/IC50
CCSCc1c(C)[nH]c(=O)c(I)c1Oc1cc(C)cc(C)c1	>79433
CCc1c(C)[nH]c(=O)c(N(C)C)c1Cc1cc(C)cc(C)c1	12589
CCc1c(C)[nH]c(=O)c(N(C)C)c1C(=O)c1cc(C)cc(C)c1	2512
Cc1cc(C)cc(Sc2c(Cn3ncnn3)c(C)[nH]c(=O)c2I)c1	>158489
Cc1cc(C)cc(Oc2c(CSCc3csc(C)n3)c(C)[nH]c(=O)c2I)c1	>100000

Test system: Human immunodeficiency virus 1
Assay: Antiviral activity against HIV1 HXB2 harboring K103N mutant reverse transcriptase infected in human MT4 cells after 5 days by MTT assay
Type: functional, organism-based
Details: Human immunodeficiency virus 1, HXB2, MT4, 120 h
Summary of the method: (§1)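 Mutant viruses were made by recombining the mutant PR-RT sequence into a PR-RT-deleted HIV-1 HXB2 proviral clone. MT4 cells were grown in RPMI 1640 with 10% FCS and antibiotics. Virus at 200 CCID50/well and 30000 cells/well were incubated with varied compound concentrations for 5 days at 37 °C, 5% CO2. MTT viability gave IC50, the concentration giving 50% infection versus the drug-free control.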

Compound	IC50 [nM]
CCSCc1c(C)[nH]c(=O)c(I)c1Oc1cc(C)cc(C)c1	6.3
CCc1c(C)[nH]c(=O)c(N(C)C)c1Cc1cc(C)cc(C)c1	31.6
CCc1c(C)[nH]c(=O)c(N(C)C)c1C(=O)c1cc(C)cc(C)c1	10
Cc1cc(C)cc(Sc2c(Cn3ncnn3)c(C)[nH]c(=O)c2I)c1	1.25
Cc1cc(C)cc(Oc2c(CSCc3csc(C)n3)c(C)[nH]c(=O)c2I)c1	1

Test system: Human immunodeficiency virus 1
Assay: Antiviral activity against HIV1 HXB2 harboring Y181C mutant reverse transcriptase infected in human MT4 cells after 5 days by MTT assay
Type: functional, organism-based
Details: Human immunodeficiency virus 1, HXB2, MT4, 120 h
Summary of the method: as §1

Compound	IC50 [nM]
CCSCc1c(C)[nH]c(=O)c(I)c1Oc1cc(C)cc(C)c1	6.3
CCc1c(C)[nH]c(=O)c(N(C)C)c1Cc1cc(C)cc(C)c1	100
CCc1c(C)[nH]c(=O)c(N(C)C)c1C(=O)c1cc(C)cc(C)c1	63.1
Cc1cc(C)cc(Sc2c(Cn3ncnn3)c(C)[nH]c(=O)c2I)c1	10
Cc1cc(C)cc(Oc2c(CSCc3csc(C)n3)c(C)[nH]c(=O)c2I)c1	6.3

Test system: Human immunodeficiency virus 1
Assay: Antiviral activity against HIV1 HXB2 harboring Y188L mutant reverse transcriptase infected in human MT4 cells after 5 days by MTT assay
Type: functional, organism-based
Details: Human immunodeficiency virus 1, HXB2, MT4, 120 h
Summary of the method: as §1

Compound	IC50 [nM]
CCSCc1c(C)[nH]c(=O)c(I)c1Oc1cc(C)cc(C)c1	31.6
CCc1c(C)[nH]c(=O)c(N(C)C)c1Cc1cc(C)cc(C)c1	251
CCc1c(C)[nH]c(=O)c(N(C)C)c1C(=O)c1cc(C)cc(C)c1	158
Cc1cc(C)cc(Sc2c(Cn3ncnn3)c(C)[nH]c(=O)c2I)c1	31.6
Cc1cc(C)cc(Oc2c(CSCc3csc(C)n3)c(C)[nH]c(=O)c2I)c1	7.9

Test system: Human immunodeficiency virus 1
Assay: Antiviral activity against HIV1 HXB2 harboring 100I mutant reverse transcriptase infected in human MT4 cells after 5 days by MTT assay
Type: functional, organism-based
Details: Human immunodeficiency virus 1, HXB2, MT4, 120 h
Summary of the method: as §1

Compound	IC50 [nM]
CCSCc1c(C)[nH]c(=O)c(I)c1Oc1cc(C)cc(C)c1	7.94
CCc1c(C)[nH]c(=O)c(N(C)C)c1Cc1cc(C)cc(C)c1	50.1
CCc1c(C)[nH]c(=O)c(N(C)C)c1C(=O)c1cc(C)cc(C)c1	6.31
Cc1cc(C)cc(Sc2c(Cn3ncnn3)c(C)[nH]c(=O)c2I)c1	1.25
Cc1cc(C)cc(Oc2c(CSCc3csc(C)n3)c(C)[nH]c(=O)c2I)c1	3.16

Test system: Human immunodeficiency virus 1
Assay: Antiviral activity against HIV1 HXB2 harboring 101E mutant reverse transcriptase infected in human MT4 cells after 5 days by MTT assay
Type: functional, organism-based
Details: Human immunodeficiency virus 1, HXB2, MT4, 120 h
Summary of the method: as §1

Compound	IC50 [nM]
CCSCc1c(C)[nH]c(=O)c(I)c1Oc1cc(C)cc(C)c1	19.9
CCc1c(C)[nH]c(=O)c(N(C)C)c1Cc1cc(C)cc(C)c1	15.8
CCc1c(C)[nH]c(=O)c(N(C)C)c1C(=O)c1cc(C)cc(C)c1	7.94
Cc1cc(C)cc(Sc2c(Cn3ncnn3)c(C)[nH]c(=O)c2I)c1	3.3

Test system: Human immunodeficiency virus 1
Assay: Antiviral activity against HIV1 HXB2 harboring 106A mutant reverse transcriptase infected in human MT4 cells after 5 days by MTT assay
Type: functional, organism-based
Details: Human immunodeficiency virus 1, HXB2, MT4, 120 h
Summary of the method: as §1

Compound	IC50 [nM]
CCSCc1c(C)[nH]c(=O)c(I)c1Oc1cc(C)cc(C)c1	7.94
CCc1c(C)[nH]c(=O)c(N(C)C)c1Cc1cc(C)cc(C)c1	39.8
CCc1c(C)[nH]c(=O)c(N(C)C)c1C(=O)c1cc(C)cc(C)c1	6.31
Cc1cc(C)cc(Sc2c(Cn3ncnn3)c(C)[nH]c(=O)c2I)c1	0.6

Test system: Human immunodeficiency virus 1
Assay: Antiviral activity against HIV1 HXB2 harboring 138K mutant reverse transcriptase infected in human MT4 cells after 5 days by MTT assay
Type: functional, organism-based
Details: Human immunodeficiency virus 1, HXB2, MT4, 120 h
Summary of the method: as §1

Compound	IC50 [nM]
CCSCc1c(C)[nH]c(=O)c(I)c1Oc1cc(C)cc(C)c1	25.1
CCc1c(C)[nH]c(=O)c(N(C)C)c1C(=O)c1cc(C)cc(C)c1	6.31
Cc1cc(C)cc(Sc2c(Cn3ncnn3)c(C)[nH]c(=O)c2I)c1	2.6

Test system: Human immunodeficiency virus 1
Assay: Antiviral activity against HIV1 HXB2 harboring 179E mutant reverse transcriptase infected in human MT4 cells after 5 days by MTT assay
Type: functional, organism-based
Details: Human immunodeficiency virus 1, HXB2, MT4, 120 h
Summary of the method: as §1

Compound	IC50 [nM]
CCSCc1c(C)[nH]c(=O)c(I)c1Oc1cc(C)cc(C)c1	10
CCc1c(C)[nH]c(=O)c(N(C)C)c1C(=O)c1cc(C)cc(C)c1	2.51
Cc1cc(C)cc(Sc2c(Cn3ncnn3)c(C)[nH]c(=O)c2I)c1	0.8

Test system: Human immunodeficiency virus 1
Assay: Antiviral activity against HIV1 HXB2 harboring 190A mutant reverse transcriptase infected in human MT4 cells after 5 days by MTT assay
Type: functional, organism-based
Details: Human immunodeficiency virus 1, HXB2, MT4, 120 h
Summary of the method: as §1

Compound	IC50 [nM]
CCSCc1c(C)[nH]c(=O)c(I)c1Oc1cc(C)cc(C)c1	19.9
CCc1c(C)[nH]c(=O)c(N(C)C)c1Cc1cc(C)cc(C)c1	63.1
CCc1c(C)[nH]c(=O)c(N(C)C)c1C(=O)c1cc(C)cc(C)c1	12.6
Cc1cc(C)cc(Sc2c(Cn3ncnn3)c(C)[nH]c(=O)c2I)c1	1

Test system: Human immunodeficiency virus 1
Assay: Antiviral activity against HIV1 HXB2 harboring 190S mutant reverse transcriptase infected in human MT4 cells after 5 days by MTT assay
Type: functional, organism-based
Details: Human immunodeficiency virus 1, HXB2, MT4, 120 h
Summary of the method: as §1

Compound	IC50 [nM]
CCSCc1c(C)[nH]c(=O)c(I)c1Oc1cc(C)cc(C)c1	10
CCc1c(C)[nH]c(=O)c(N(C)C)c1C(=O)c1cc(C)cc(C)c1	3.98
Cc1cc(C)cc(Sc2c(Cn3ncnn3)c(C)[nH]c(=O)c2I)c1	0.3

Test system: Human immunodeficiency virus 1
Assay: Antiviral activity against HIV1 HXB2 harboring 227C mutant reverse transcriptase infected in human MT4 cells after 5 days by MTT assay
Type: functional, organism-based
Details: Human immunodeficiency virus 1, HXB2, MT4, 120 h
Summary of the method: as §1

Compound	IC50 [nM]
CCSCc1c(C)[nH]c(=O)c(I)c1Oc1cc(C)cc(C)c1	199
CCc1c(C)[nH]c(=O)c(N(C)C)c1C(=O)c1cc(C)cc(C)c1	631
Cc1cc(C)cc(Sc2c(Cn3ncnn3)c(C)[nH]c(=O)c2I)c1	50.1
Cc1cc(C)cc(Oc2c(CSCc3csc(C)n3)c(C)[nH]c(=O)c2I)c1	39.8

Test system: Human immunodeficiency virus 1
Assay: Antiviral activity against HIV1 HXB2 harboring 100I and K103N mutant reverse transcriptase infected in human MT4 cells after 5 days by MTT assay
Type: functional, organism-based
Details: Human immunodeficiency virus 1, HXB2, MT4, 120 h
Summary of the method: as §1

Compound	IC50 [nM]
CCSCc1c(C)[nH]c(=O)c(I)c1Oc1cc(C)cc(C)c1	15.8
CCc1c(C)[nH]c(=O)c(N(C)C)c1C(=O)c1cc(C)cc(C)c1	39.8
Cc1cc(C)cc(Sc2c(Cn3ncnn3)c(C)[nH]c(=O)c2I)c1	3.98
Cc1cc(C)cc(Oc2c(CSCc3csc(C)n3)c(C)[nH]c(=O)c2I)c1	158

Test system: Human immunodeficiency virus 1
Assay: Antiviral activity against HIV1 HXB2 harboring 101E and K103N mutant reverse transcriptase infected in human MT4 cells after 5 days by MTT assay
Type: functional, organism-based
Details: Human immunodeficiency virus 1, HXB2, MT4, 120 h
Summary of the method: as §1

Compound	IC50 [nM]
CCSCc1c(C)[nH]c(=O)c(I)c1Oc1cc(C)cc(C)c1	19.9
CCc1c(C)[nH]c(=O)c(N(C)C)c1C(=O)c1cc(C)cc(C)c1	12.6
Cc1cc(C)cc(Sc2c(Cn3ncnn3)c(C)[nH]c(=O)c2I)c1	5

Test system: Human immunodeficiency virus 1
Assay: Antiviral activity against HIV1 HXB2 harboring K103N and Y181C mutant reverse transcriptase infected in human MT4 cells after 5 days by MTT assay
Type: functional, organism-based
Details: Human immunodeficiency virus 1, HXB2, MT4, 120 h
Summary of the method: as §1

Compound	IC50 [nM]
CCSCc1c(C)[nH]c(=O)c(I)c1Oc1cc(C)cc(C)c1	19.9
CCc1c(C)[nH]c(=O)c(N(C)C)c1Cc1cc(C)cc(C)c1	794
CCc1c(C)[nH]c(=O)c(N(C)C)c1C(=O)c1cc(C)cc(C)c1	158
Cc1cc(C)cc(Sc2c(Cn3ncnn3)c(C)[nH]c(=O)c2I)c1	32.9

Test system: Human immunodeficiency virus 1
Assay: Antiviral activity against HIV1 HXB2 harboring 227L and 106A mutant reverse transcriptase infected in human MT4 cells after 5 days by MTT assay
Type: functional, organism-based
Details: Human immunodeficiency virus 1, HXB2, MT4, 120 h
Summary of the method: as §1

Compound	IC50 [nM]	EC50 [nM]
CCSCc1c(C)[nH]c(=O)c(I)c1Oc1cc(C)cc(C)c1	125	–
CCc1c(C)[nH]c(=O)c(N(C)C)c1C(=O)c1cc(C)cc(C)c1	398	–
Cc1cc(C)cc(Sc2c(Cn3ncnn3)c(C)[nH]c(=O)c2I)c1	50.1	–
Cc1cc(C)cc(Oc2c(CSCc3csc(C)n3)c(C)[nH]c(=O)c2I)c1	–	158
